# Published values gathered from unrelated publications.
# Lines come from different studies, so protocols differ.
# Target: Myotonin-protein kinase (DMPK, Homo sapiens, UniProt Q09013)
# One construct used (Q09013 1-629): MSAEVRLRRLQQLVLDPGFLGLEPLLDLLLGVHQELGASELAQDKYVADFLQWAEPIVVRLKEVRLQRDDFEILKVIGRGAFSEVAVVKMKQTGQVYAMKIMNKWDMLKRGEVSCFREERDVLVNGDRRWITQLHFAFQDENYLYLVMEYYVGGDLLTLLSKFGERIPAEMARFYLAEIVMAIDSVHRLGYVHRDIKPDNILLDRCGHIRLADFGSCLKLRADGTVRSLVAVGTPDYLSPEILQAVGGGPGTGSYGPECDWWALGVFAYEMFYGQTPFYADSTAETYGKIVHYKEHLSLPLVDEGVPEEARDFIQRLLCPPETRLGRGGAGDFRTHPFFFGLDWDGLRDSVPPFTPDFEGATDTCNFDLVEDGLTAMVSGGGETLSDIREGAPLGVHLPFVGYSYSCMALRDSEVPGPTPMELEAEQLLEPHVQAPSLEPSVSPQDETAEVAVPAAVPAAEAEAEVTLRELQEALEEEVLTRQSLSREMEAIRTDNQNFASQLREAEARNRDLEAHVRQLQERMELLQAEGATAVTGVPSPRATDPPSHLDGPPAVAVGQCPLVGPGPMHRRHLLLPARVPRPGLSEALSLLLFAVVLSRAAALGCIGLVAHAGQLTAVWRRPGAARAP
SMILES,test,setting,remaining binding [%]
CN(c1nccc(-c2cnn3ncccc23)n1)C1CC1,binding,1 µM,100
O=C(NCCCC1CCCCC1)c1ccc(CNC(=O)c2cnn(-c3ccccc3)c2C(F)(F)F)cc1,"cell-free assay, competition with immobilised ligand",0.1 µM,83
O=C(c1ccc(Nc2ncc(Cl)c(-c3ccc(Cl)s3)n2)cc1)N1CCC(N2CCCC2)CC1,"binding, competition with immobilised ligand",1 µM,100
COc1cnc(Nc2cccc(S(N)(=O)=O)c2)nc1N1CCN(c2ccccc2)C(=O)C1,"binding, competition with immobilised ligand",1 µM,100
C[C@H](NC(=O)c1cnc2n1[C@](C)(Cc1ccc(C#N)cc1)C(=O)N2c1cc(Cl)c(F)c(Cl)c1)C(=O)NC1(c2ccccn2)CC1,"cell-free assay, competition with immobilised ligand",1 µM,67
N[C@H]1CCN(c2nccc(-c3cnn4ncccc34)n2)C1,binding,1 µM,57
Cn1nc(C(=O)NCc2ccc(C(=O)O)cc2)cc1-c1ccc2[nH]ccc2c1,"cell-free assay, competition with immobilised ligand",0.1 µM,76
O=C(c1ccc(Nc2nccc(-c3cc4ccccc4s3)n2)cc1)N1CCC(N2CCCC2)CC1,"binding, competition with immobilised ligand",1 µM,100
Nc1ncc2c(n1)-c1c([nH]c3ccc(C#CC4CC4)cc13)CCCC2,"binding, competition with immobilised ligand",1 µM,82
CCS(=O)(=O)c1cc2cc(C[C@@](O)(CC(C)(C)c3ccc(F)cc3C(N)=O)C(F)(F)F)[nH]c2cn1,"cell-free assay, competition with immobilised ligand",1 µM,85
CN(CCCC(F)(F)F)c1nccc(-c2cnn3ncccc23)n1,binding,1 µM,80
CNCc1ccccc1-c1csc([C@H](C)Nc2nc(C)nc3cc(OC)c(OC)cc23)c1,"cell-free assay, competition with immobilised ligand",1 µM,85
CNC(=O)[C@@H]1CC[C@@H](n2c(-c3ccc4cnccc4c3)nc3ccc(C(=O)NCc4cccc(C(N)=O)c4)cc32)C1,"binding, competition with immobilised ligand",1 µM,86
O=C(Nc1c[nH]nc1C(=O)NC1CCNCC1)c1cc(F)cc(F)c1,"binding, competition with immobilised ligand",1 µM,100
CC1CCCN1c1nccc(-c2cnn3ncccc23)n1 (stereo not shown),binding,1 µM,94
O=C(NCCCN1CCOCC1)c1ccc(Nc2nccc(-c3cc4ccccc4s3)n2)cc1,"binding, competition with immobilised ligand",1 µM,100
Cc1cnn2ncc(-c3ccnc(N(C)C)n3)c2c1,binding,1 µM,100
C[C@H](c1cccc(C#N)c1)n1cc(Cl)cc(C(N)=O)c1=N,"cell-free assay, competition with immobilised ligand",1 µM,100
C[C@H]1CCN(c2nccc(-c3cnn4ncccc34)n2)C1,binding,1 µM,100
c1cncc(-c2cccc(Nc3nccc(NC4CCCCC4)n3)c2)c1,"binding, competition with immobilised ligand",10 µM,100
CCC(=O)N[C@H]1CC[C@@H](C(=O)N(C)c2ccc(-c3nc4ccccc4o3)cc2)C1,"cell-free assay, competition with immobilised ligand",1 µM,100
CN(C)c1nccc(-c2cnc3ncccn23)n1,binding,1 µM,82
